Measured values of several laboratories.
Target: High affinity nerve growth factor receptor (NTRK1, Homo sapiens, UniProt P04629)

O=C(NCC1CCOCC1)c1n[nH]cc1NC(=O)c1c(F)cccc1F gave a remaining binding of 100% (binding; competition with immobilised ligand; 1 µM).
For CN(C)c1nccc(-c2cnc3ncccn23)n1, the remaining binding was 72% (binding; 1 µM).
With NS(=O)(=O)c1cc(NC(=O)Cc2ccccc2)ccc1Oc1cccc(Cl)c1 the remaining binding was 73% (cell-free assay; competition with immobilised ligand; 1 µM).
With Cc1cnn2ncc(-c3ccnc(N(C)C)n3)c2c1 the remaining binding was 80% (binding; 1 µM).
Nc1c(C(=O)NCc2ccc(C(=O)NCCCC3CCCCC3)cc2)cnn1-c1ccccc1 gave a remaining binding of 100% (cell-free assay; competition with immobilised ligand; 0.1 µM).
N[C@H]1CCN(c2nccc(-c3cnn4ncccc34)n2)C1 has a remaining binding of 85% (binding; 1 µM).
With C=CC(=O)N1CCC(C(=O)NCC(=O)N2CCN(c3nc(-c4cnc(N)nc4C(F)F)nc(N4CCOCC4)n3)CC2)CC1 the remaining binding was 81% (binding; competition with immobilised ligand; 1 µM).
For Cc1cc(-n2nc(Cc3cc(F)cc(C(F)(F)F)c3)nc2C)ccc1C(N)=O, the remaining binding was 97% (cell-free assay; competition with immobilised ligand; 1 µM).
With N#Cc1ccccc1CSc1nnc2c(n1)[nH]c1ccccc12 the remaining binding was 98% (binding; competition with immobilised ligand; 10 µM).
c1cnn2ncc(-c3ccnc(N4CCC45COC5)n3)c2c1 has a remaining binding of 53% (binding; 1 µM).
For O=C(c1ccc(Nc2nccc(-c3cc4ccccc4s3)n2)cc1)N1CCC(N2CCCC2)CC1, the remaining binding was 25% (binding; competition with immobilised ligand; 1 µM).
The remaining binding of CN(c1ccnc(CNc2nc(Nc3ccc4c(c3)CC(=O)N4)ncc2C(F)(F)F)n1)S(C)(=O)=O is reported as 10% (cell-free assay; competition with immobilised ligand; 1 µM).
F[C@@H]1CCN(c2nccc(-c3cnn4ncccc34)n2)C1 gave a remaining binding of 86% (binding; 1 µM).
For CN(C(=O)c1ccccc1)c1cc(N(C)c2ccc3c(c2)CCc2ccc(C(=O)NCCN4CCOCC4)cc2C3=O)ccc1F, the remaining binding was 79% (cell-free assay; competition with immobilised ligand; 1 µM).
With CCN1CCN(Cc2ccc(C(=O)Nc3ccc(C)c(Oc4ccc5c(c4)CC(=O)N5)c3)cc2C(F)(F)F)CC1 the remaining binding was 100% (binding; competition with immobilised ligand; 1 µM).
CNC(=O)[C@@H]1CC[C@@H](n2c(-c3ccc4cnccc4c3)nc3ccc(C(=O)NCc4cccc(C(N)=O)c4)cc32)C1 has a remaining binding of 92% (binding; competition with immobilised ligand; 1 µM).
The remaining binding of O=C(NCCCN1CCOCC1)c1ccc(Nc2ncc(Cl)c(-c3ccc(Cl)s3)n2)cc1 is reported as 17% (binding; competition with immobilised ligand; 1 µM).
O=S(=O)(NC1CCC(c2cc(F)ccc2F)(S(=O)(=O)c2ccc(Cl)cc2)CC1)C(F)(F)F (stereo not drawn) gave a remaining binding of 76% (cell-free assay; competition with immobilised ligand; 1 µM).
For Cc1cnc(Nc2ccc(C(=O)N3CCC(N4CCCC4)CC3)cc2)nc1-c1cc2ccccc2s1, the remaining binding was 0.3% (binding; competition with immobilised ligand; 1 µM).
For C[C@@H]1CCN(c2nccc(-c3cnn4ncccc34)n2)C1, the remaining binding was 61% (binding; 1 µM).
c1cncc(-c2cccc(Nc3nccc(NC4CCCCC4)n3)c2)c1 has a remaining binding of 5.3% (binding; competition with immobilised ligand; 10 µM).
The remaining binding of COc1ccnn2ncc(-c3ccnc(N(C)C)n3)c12 is reported as 79% (binding; 1 µM).
With O=C(NCCCC1CCCCC1)c1ccc(CNC(=O)c2cnn(-c3ccccc3)c2C(F)(F)F)cc1 the remaining binding was 100% (cell-free assay; competition with immobilised ligand; 0.1 µM).
With CN1CCN(c2ccc(Nc3nccc(-c4cccc([N+](=O)[O-])c4)n3)cc2C(F)(F)F)CC1 the remaining binding was 13% (binding; 10 µM).
